Results on 16 compounds are retold here after ChEMBL document CHEMBL1153732, “Lamiridosins, hepatitis C virus entry inhibitors from Lamium album” (J Nat Prod, 2009).

The subject of series [1] is Hepatitis C virus. Description: Antiviral activity against HCV expressing E1E2 glycoprotein with Vpr-deficient HIV vector assessed as inhibition of viral entry in human Huh7 cells at 20 ug/ml after 72 hrs by luciferase reporter gene assay in presence of beta-glucosidase enzyme for 4 hrs. It counts as functional, Hepacivirus hominis. The settings on record: Huh-7. The gist of the method: (§1)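 Iridoid glucosides were hydrolysed with β-glucosidase for 0.5 h or 4 h before testing at 20 µg/mL. Hydrolysates were mixed at rt with HCVpp and incubated with Huh7 cells for 6 h, then the medium was changed. Luciferase was read at 72 h postinfection as % inhibition. Duplicates, ≥3 experiments.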

For series [2], the system named is Hepatitis C virus. Kind of series: Antiviral activity against HCV expressing E1E2 glycoprotein with Vpr-deficient HIV vector assessed as inhibition of viral entry in human Huh7 cells at 20 ug/ml measured after 72 hrs by luciferase reporter gene assay. It counts as functional, organism-based. The settings on record: Hepacivirus hominis, Huh-7. The gist of the method: (§2)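 HCVpp (E1E2 with HIV luciferase vector, made in 293T) was mixed at room temperature with 20 µg/mL compound and added to Huh7 cells for 6 h, then replaced by growth medium. Cells were lysed at 72 h postinfection and luciferase read as % inhibition. Samples in duplicate, experiments repeated at least three times.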

Series [3] deals with Hepatitis C virus. Kind of series: Antiviral activity against HCV expressing E1E2 glycoprotein with Vpr-deficient HIV vector assessed as inhibition of viral entry in human Huh7 cells at 20 ug/ml after 72 hrs by luciferase reporter gene assay in presence of beta-glucosidase enzyme for 0.5 hrs. It counts as functional, Hepacivirus hominis. The note with it: Huh-7. The method, boiled down: as §1

Series [4] concerns Hepatitis C virus. Kind of series: Antiviral activity against HCV expressing E1E2 glycoprotein with Vpr-deficient HIV vector assessed as inhibition of pseudoparticle entry in human Huh7 cells at 100 ug/ml preincubated for 20 mins measured after 72 hrs by luciferase reporter gene assay. It counts as functional. The note with it: Huh-7. The method, boiled down:
(§3)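 HCV E1E2 or VSVG pseudoviruses were made by cotransfecting 293T cells with the envelope plasmid and pNL4-3-Luc-R-E-, then harvested at 48 h and filtered. Each pseudovirus was preincubated 20 min at rt with 100 µg/mL sample or DMSO, then put on Huh7 cells for 6 h before the medium was replaced. Luciferase was read at 72 h as % of no-drug control. Duplicates, ≥3 experiments.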

The target of series [5] is T1, CD81 antigen (Homo sapiens) (UniProt P60033).
T1 sequence (whole entry): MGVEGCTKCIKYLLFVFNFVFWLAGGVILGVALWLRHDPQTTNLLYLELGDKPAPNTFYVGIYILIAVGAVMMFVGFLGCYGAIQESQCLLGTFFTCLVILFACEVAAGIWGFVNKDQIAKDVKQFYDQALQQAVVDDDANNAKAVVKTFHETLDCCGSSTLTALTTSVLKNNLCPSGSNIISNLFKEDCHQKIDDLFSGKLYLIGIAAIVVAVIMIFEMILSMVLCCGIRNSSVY
Description: Inhibition of human recombinant GST-tagged CD81 protein assessed as HCV E1E2 binding after 1 hr by Western blot analysis. The gist of the method:
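Lysates of 293T cells expressing HCV E1E2 were taken 48 h post-transfection in 0.5% Triton X-100 buffer with protease inhibitor and clarified. They were rocked with 50 µg/mL compound or DMSO and 5 µg CD81-GST (large extracellular loop of human CD81) at 4 °C for 16 h. Glutathione beads were added for 1 h at 4 °C, then washed. Western blot for E2 and GST; GST alone served as control.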
(In general: In western blotting, separated proteins are transferred to a membrane and probed.)

The test system of series [6] is Vesicular stomatitis virus. Kind of series: Antiviral activity against VSV with Vpr-deficient HIV vector assessed as inhibition of VSVG pseudo-particle entry in human Huh7 cells at 100 ug/ml preincubated for 20 mins measured after 72 hrs by luciferase reporter gene assay. The settings on record: Huh-7. It is filed as functional, organism-based. The method, boiled down:
as §3
For orientation: A reporter such as luciferase makes a cellular process visible.

The nature of series [7]: Cytotoxicity against human HepG2(2.2.15) cells at 50 ug/ml. It counts as cell-based.
For series [8], the system named is Hepatitis C virus. Description: Antiviral activity against HCV infected in human Huh7 cells assessed as inhibition of viral replication after 48 hrs by NS5A staining. The settings on record: Huh-7, 48 h.
Series [9] has as its system Hepatitis C virus. Description: Antiviral activity against HCV expressing E1E2 glycoprotein with Vpr-deficient HIV vector assessed as inhibition of pseudoparticle entry in human Huh7 cells preincubated for 20 mins measured after 72 hrs by luciferase reporter gene assay. It is filed as functional, organism-based, Hepacivirus hominis. The note with it: Huh-7. The gist of the method: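 HCV E1E2/HIV-luciferase pseudovirus was preincubated 20 min at rt with a range of concentrations in µg/mL and incubated with Huh7 cells (8 × 10^4 per well, seeded the day before) for 6 h, then the medium was replaced. Luciferase was measured at 72 h and expressed as % of no-drug control. IC50 came from the concentration-response. Duplicates, ≥3 repeats.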

For series [10], the system named is Hepatitis C virus. Description: Antiviral activity against HCV expressing E1E2 glycoprotein with Vpr-deficient HIV vector assessed as inhibition of viral entry in human Huh7 cells at 20 ug/ml after 72 hrs by luciferase reporter gene assay. It is filed as functional, Hepacivirus hominis. The settings on record: Huh-7, 72 h. The method, boiled down: as §2

≈ marks a conversion by molar mass, not a printed value. Calls of active or inactive are those of the source. The rule behind the calls is not given here.

On to `C[C@H]1[C@H]2[C@H](O[C@@H]3O[C@H](CO)[C@@H](O)[C@H](O)[C@H]3O)OC=C(C(=O)O)[C@H]2C[C@@H]1O`, for which the inhibition (as a rule, the drop in the measured response relative to a control, in per cent) at 20 µg/mL in the series on Hepatitis C virus [1] was 5.3%; in the series with Hepatitis C virus [3] it was -21.6%. Also, the result in the series with Hepatitis C virus [2] was inactive.
The corresponding values for `COC(=O)C1=CO[C@@H](O[C@@H]2O[C@H](CO)[C@@H](O)[C@H](O)[C@H]2O)[C@@H]2[C@H](C)[C@@H](O)C[C@H]12` are 0.4%, -12.7% and “inactive”.
On to `COC(=O)C1=CO[C@@H](O[C@@H]2O[C@H](CO)[C@@H](O)[C@H](O)[C@H]2O)[C@H]2[C@@H]1[C@H](O)[C@H](O)[C@]2(C)O`, for which the outcome with Hepatitis C virus [2] and in the series with Hepatitis C virus [4] (Hepacivirus hominis) was inactive.
With `OCC1=C[C@@H](O)[C@@H]2C=CO[C@@H](O[C@@H]3O[C@H](CO)[C@@H](O)[C@H](O)[C@H]3O)[C@H]12`, the result in the series with Hepatitis C virus [2] was inactive.
`COC(=O)C1=COC(O)[C@H]2[C@@H]1[C@H](O)[C@H](O)C2(C)O` (mixture of isomers): the outcome (with Hepatitis C virus [2]; in [5]; in series [6]) was inactive. Further, in series [7], the Activity result is reported as “Non-toxic”. Moreover, in the series on Hepatitis C virus [4], the inhibition at 100 µg/mL came to 50%. Further, the IC50 (usually the concentration at which inhibition is half-maximal) turned out to be 15 µg/mL in the series with Hepatitis C virus [8] and 2310 nM in the series on Hepatitis C virus [9].
As for `O=C(OCC1=C[C@@H](O)[C@@H]2C=CO[C@@H](O[C@@H]3O[C@H](CO)[C@@H](O)[C@H](O)[C@H]3O)[C@H]12)c1ccc(O)cc1` [AGNUSIDE], the inhibition at 20 µg/mL in the series with Hepatitis C virus [1] came out at 20.3%; in the series on Hepatitis C virus [3], 12.9%. For the same compound, the result with Hepatitis C virus [2] was inactive.
As for `O=C(/C=C/c1ccc(O)cc1)OCC1=C[C@@H](O)[C@@H]2C=CO[C@@H](O[C@@H]3O[C@H](CO)[C@@H](O)[C@H](O)[C@H]3O)[C@H]12` [EUROSTOSIDE], the results for the inhibition at 20 µg/mL in the series with Hepatitis C virus [1] and with Hepatitis C virus [3] were 56.6% and 46.6%, respectively. Also, the result (with Hepatitis C virus [2]; in series [5]) was inactive. The IC50 in the series on Hepatitis C virus [8] is 20 µg/mL (≈ 40.6 µM).
As for `COC(=O)C1=CO[C@@H](O[C@@H]2O[C@H](CO)[C@@H](O)[C@H](O)[C@H]2O)[C@H]2[C@@H]1C=C[C@@]2(O)CO` [GARDENOSIDE], the inhibition at 20 µg/mL with Hepatitis C virus [1] was 21.1%; in the series on Hepatitis C virus [3], -3.4%. Moreover, in the series with Hepatitis C virus [2], the result was inactive.
Turning to `COC(=O)C1=CO[C@@H](O)[C@@H]2C(CO)=CC[C@H]12` [GENIPIN], the result in [5] was inactive. In addition, the inhibition at 20 µg/mL with Hepatitis C virus [10] turned out to be 73.2%. Moreover, the IC50 with Hepatitis C virus [8] turned out to be 20 µg/mL (≈ 88.4 µM).
For the compound `COC(=O)C1=CO[C@@H](O[C@@H]2O[C@H](CO)[C@@H](O)[C@H](O)[C@H]2O)[C@@H]2C(CO)=CC[C@H]12` [GENIPOSIDE], the inhibition at 20 µg/mL in the series on Hepatitis C virus [1] was 17.1%; with Hepatitis C virus [10] it was 1.1%; with Hepatitis C virus [3], 9.8%. Further, in the series with Hepatitis C virus [2], the result was inactive.
The matching figures for `C[C@]1(OC(=O)/C=C/c2ccccc2)C[C@@H](O)[C@]2(O)C=CO[C@@H](O[C@@H]3O[C@H](CO)[C@@H](O)[C@H](O)[C@H]3O)[C@@H]21` [HARPAGOSIDE]: 17.1%, 2.1%, -41.7% and “inactive”.
As to `C[C@@H]1[C@H]2[C@H](O[C@@H]3O[C@H](CO)[C@@H](O)[C@H](O)[C@H]3O)OC=C(C(=O)O)[C@H]2C[C@@H]1O` [LOGANIC ACID], the inhibition at 20 µg/mL in the series on Hepatitis C virus [1] was 52.5%; in the series with Hepatitis C virus [3] it was 39.4%. In addition, the result (in the series on Hepatitis C virus [2]; in series [5]) was inactive. The IC50 in the series with Hepatitis C virus [8] was 11 µg/mL (≈ 29.2 µM).
As to `COC(=O)C1=CO[C@@H](O[C@@H]2O[C@H](CO)[C@@H](O)[C@H](O)[C@H]2O)[C@@H]2[C@@H](C)[C@@H](O)C[C@H]12` [LOGANIN], the inhibition at 20 µg/mL was determined as 41.4% with Hepatitis C virus [1] and 24.8% in the series with Hepatitis C virus [3]. Further, the result (with Hepatitis C virus [2]; in series [5]) was inactive. Also, in the series with Hepatitis C virus [8], the IC50 was 16 µg/mL (≈ 41 µM).
In the case of `COc1cc(C(=O)O[C@H]2[C@@H]3C=CO[C@@H](O[C@@H]4O[C@H](CO)[C@@H](O)[C@H](O)[C@H]4O)[C@@H]3[C@@]3(CO)O[C@@H]23)ccc1O` [PICROSIDE II], the inhibition at 20 µg/mL with Hepatitis C virus [1] came out at 59.4%; in the series on Hepatitis C virus [3], 31.6%. The result with Hepatitis C virus [2] was inactive.
Take `COC(=O)C1=CO[C@@H](O[C@@H]2O[C@H](CO)[C@@H](O)[C@H](O)[C@H]2O)[C@H]2[C@@H]1[C@H](O)C[C@]2(C)O` [SHANZHISIDE METHYL ESTER]: the inhibition at 20 µg/mL in the series on Hepatitis C virus [1] is 61.2%; in the series on Hepatitis C virus [10], -13.1%; in the series with Hepatitis C virus [3], 49%. For the same compound, the result (in the series with Hepatitis C virus [2]; in [5]) was inactive. In the series with Hepatitis C virus [8], the IC50 is 18 µg/mL (≈ 44.3 µM).
Consider `COC(=O)C1=CO[C@@H](O[C@@H]2O[C@H](CO)[C@@H](O)[C@H](O)[C@H]2O)[C@H]2[C@@H]1C(=O)C[C@@H]2C` [VERBENALIN], for which the inhibition at 20 µg/mL amounted to 43.4% with Hepatitis C virus [1] and 21.9% in the series with Hepatitis C virus [3]. The outcome in the series on Hepatitis C virus [2] was inactive.
